# According to ChEMBL document CHEMBL1126794, “2-(Quinuclidin-3-yl)pyrido[4,3-b]indol-1-ones and isoquinolin-1-ones. Potent conformationally restricted 5-HT3 receptor antagonists” (J Med Chem, 1993):
# Columns and labels:
# [1] = target: T1, Serotonin 3 (5-HT3) receptor (Rattus norvegicus, UniProt P35563+Q9JJ16); experiment: Binding affinity against 5-hydroxytryptamine 3 (5-HT3) receptor in rat brain cortical membranes using radioligand [3H]quipazine; format: cell membranes
# T1 sequence (P35563 whole entry): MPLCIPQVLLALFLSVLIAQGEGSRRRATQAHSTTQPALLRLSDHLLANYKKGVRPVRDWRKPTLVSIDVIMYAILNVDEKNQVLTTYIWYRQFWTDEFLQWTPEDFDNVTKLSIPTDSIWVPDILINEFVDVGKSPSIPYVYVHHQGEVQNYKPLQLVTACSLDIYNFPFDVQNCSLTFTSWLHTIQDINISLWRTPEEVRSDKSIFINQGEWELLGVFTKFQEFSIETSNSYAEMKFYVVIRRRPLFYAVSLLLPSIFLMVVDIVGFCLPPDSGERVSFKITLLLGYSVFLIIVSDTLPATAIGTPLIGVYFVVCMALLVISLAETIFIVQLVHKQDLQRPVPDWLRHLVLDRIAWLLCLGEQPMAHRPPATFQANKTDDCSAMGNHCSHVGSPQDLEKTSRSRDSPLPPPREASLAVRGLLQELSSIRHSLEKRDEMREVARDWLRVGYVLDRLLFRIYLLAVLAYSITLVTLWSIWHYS
# T1 sequence (Q9JJ16 whole entry): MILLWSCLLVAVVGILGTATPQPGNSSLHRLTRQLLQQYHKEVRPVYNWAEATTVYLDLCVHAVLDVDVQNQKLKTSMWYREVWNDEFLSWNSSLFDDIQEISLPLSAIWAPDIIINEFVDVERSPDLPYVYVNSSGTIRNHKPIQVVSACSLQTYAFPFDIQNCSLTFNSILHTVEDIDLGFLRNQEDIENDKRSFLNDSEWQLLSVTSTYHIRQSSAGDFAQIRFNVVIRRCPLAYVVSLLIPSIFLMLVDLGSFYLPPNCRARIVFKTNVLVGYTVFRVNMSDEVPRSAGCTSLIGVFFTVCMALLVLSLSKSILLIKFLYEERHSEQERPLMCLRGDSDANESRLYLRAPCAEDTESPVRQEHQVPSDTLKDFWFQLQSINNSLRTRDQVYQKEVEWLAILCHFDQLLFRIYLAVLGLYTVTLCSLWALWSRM
# How it was run: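 Rat cerebral cortex membranes, washed in 50 mM Tris pH 7.4, incubated 45 min at 25 °C in Tris-Krebs buffer pH 7.4 with 0.3–0.7 nM [3H]quipazine plus 0.1 μM paroxetine. Ten test concentrations from 1e-12 to 1e-4 M. Nonspecific binding defined with 1.0 μM racemic zacopride. Filtration, scintillation counting, IC50 by iterative fit, Ki by Cheng-Prusoff. Means of ≥3 determinations, or of two.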
# Rattus norvegicus [2] = experiment: Potency to inhibit bradycardiac effect measured by Von Bezold-Jarisch assay in 8 anesthetized rats; format: functional; settings: read-out: ID50 (the source's name)
# How it was run: (§1)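 Male Sprague-Dawley rats, 250–380 g, under urethane (1.5 g/kg ip), with cannulated trachea and femoral veins; heart rate recorded by ECG. Lowest consistent bradycardic dose of 2-methyl-5-HT titrated iv, then given every 12 min. Increasing iv doses given 5 min before each challenge, with saline vehicle group.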
# Canis familiaris [3] = experiment: Inhibition of emesis induced by peroral administration of cisplatin in 6 dogs at 0.1 mg/kg; format: functional, Canis lupus familiaris; settings: route oral
# How it was run: (§2)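 Single oral pretreatment in dogs (n = 6) by liquid gelatin capsule, 30 min before iv cisplatin at 3 mg/kg. Number of emetic episodes monitored continuously for 5 h after cisplatin. Significance versus control by Dunnett's t test.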
# Canis familiaris [4] = experiment: Inhibition of emesis induced by peroral administration of cisplatin in 6 dogs at 0.3 mg/kg (p<0.01); format: functional, Canis lupus familiaris; settings: route oral; how it was run: as §2
# Canis familiaris [5] = experiment: Inhibition of emesis induced by peroral administration of cisplatin in 6 dogs at 1.0 mg/kg (p<0.01); format: functional, Canis lupus familiaris; settings: route oral; how it was run: as §2
# Canis familiaris [6] = experiment: Inhibition of emesis induced by intravenous administration of cisplatin in 6 dogs at 0.01 mg/kg; format: functional, Canis lupus familiaris
# How it was run: (§3)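 Dogs, n = 6 per group, given one iv dose of test compound as an aqueous solution through a jugular vein cannula 30 min before iv cisplatin (3 mg/kg). Emetic episodes counted by continuous observation for 5 h after cisplatin. Results given as mean ± value versus control, with significance by Dunnett's t test.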
# Canis familiaris [7] = experiment: Inhibition of emesis induced by intravenous administration of cisplatin in 6 dogs at 0.03 mg/kg; format: functional, Canis lupus familiaris; how it was run: as §3
# Canis familiaris [8] = experiment: Inhibition of emesis induced by intravenous administration of cisplatin in 6 dogs at 0.1 mg/kg (p<0.01); format: functional, Canis lupus familiaris; how it was run: as §3
# Canis familiaris [9] = experiment: Inhibition of emesis induced by intravenous administration of cisplatin in 6 dogs at 0.3 mg/kg (p<0.01); format: functional, Canis lupus familiaris; how it was run: as §3
# Canis familiaris [10] = experiment: Inhibition of emesis induced by intravenous administration of cisplatin in 6 dogs at 1 mg/kg (p<0.01); format: functional, Canis lupus familiaris; how it was run: as §3
# Canis familiaris [11] = experiment: Inhibition of emesis induced by peroral administration of cisplatin in 6 dogs at 0.01 mg/kg; format: functional, Canis lupus familiaris; settings: route oral; how it was run: as §2
# Canis familiaris [12] = experiment: Inhibition of emesis induced by peroral administration of cisplatin in 6 dogs at 0.03 mg/kg; format: functional, Canis lupus familiaris; settings: route oral; how it was run: as §2
# Mustela putorius furo [13] = experiment: Inhibition of emesis induced by peroral administration of cisplatin in 5 ferrets at 0.3 mg/kg (p<0.01); format: functional; settings: route oral
# Mustela putorius furo [14] = experiment: Inhibition of emesis induced by peroral administration of cisplatin in 5 ferrets at 0.03 mg/kg; format: functional; settings: route oral
# Mustela putorius furo [15] = experiment: Inhibition of emesis induced by peroral administration of cisplatin in 5 ferrets at 0.1 mg/kg (p<0.01); format: functional; settings: route oral
# Rattus norvegicus [16] = experiment: Potency to inhibit bradycardiac effect measured by Von Bezold-Jarisch assay in 9 anesthetized rats; format: functional; settings: Rattus norvegicus; read-out: ID50 (the source's name); how it was run: as §1
# Rattus norvegicus [17] = experiment: Potency to inhibit bradycardiac effect measured by Von Bezold-Jarisch assay in 5 anesthetized rats; format: functional; settings: read-out: ID50 (the source's name); how it was run: as §1
# Canis familiaris [18] = experiment: Inhibition of emesis induced by peroral administration of cisplatin in 6 dogs at 0.03 mg/kg (p<0.01); format: functional, Canis lupus familiaris; settings: route oral
# Canis familiaris [19] = experiment: Inhibition of emesis induced by peroral administration of cisplatin in 6 dogs at 0.1 mg/kg (p<0.01); format: functional, Canis lupus familiaris; settings: route oral
# Canis familiaris [20] = experiment: Inhibition of emesis induced by intravenous administration of cisplatin in 6 dogs at 0.001 mg/kg (p<0.05); format: functional, Canis lupus familiaris
# Canis familiaris [21] = experiment: Inhibition of emesis induced by intravenous administration of cisplatin in 6 dogs at 0.003 mg/kg (p<0.01); format: functional, Canis lupus familiaris
# Canis familiaris [22] = experiment: Inhibition of emesis induced by intravenous administration of cisplatin in 6 dogs at 0.03 mg/kg (p<0.01); format: functional, Canis lupus familiaris
# Canis familiaris [23] = experiment: Inhibition of emesis induced by peroral administration of cisplatin in 6 dogs at 0.001 mg/kg; format: functional, Canis lupus familiaris; settings: route oral
# Canis familiaris [24] = experiment: Inhibition of emesis induced by peroral administration of cisplatin in 6 dogs at 0.003 mg/kg; format: functional, Canis lupus familiaris; settings: route oral
# Canis familiaris [25] = experiment: Inhibition of emesis induced by peroral administration of cisplatin in 6 dogs at 0.01 mg/kg (p<0.01); format: functional, Canis lupus familiaris; settings: route oral
# Mustela putorius furo [26] = experiment: Inhibition of emesis induced by peroral administration of cisplatin in 6 ferrets at 0.001 mg/kg; format: functional; settings: route oral
# Mustela putorius furo [27] = experiment: Inhibition of emesis induced by peroral administration of cisplatin in 6 ferrets at 0.003 mg/kg (p<0.05); format: functional; settings: route oral
# Mustela putorius furo [28] = experiment: Inhibition of emesis induced by peroral administration of cisplatin in 6 ferrets at 0.01 mg/kg (p<0.005); format: functional; settings: route oral
# Mustela putorius furo [29] = experiment: Inhibition of emesis induced by intravenous administration of cisplatin in 5 ferrets at 0.003 mg/kg; format: functional
# Mustela putorius furo [30] = experiment: Inhibition of emesis induced by intravenous administration of cisplatin in 5 ferrets at 0.03 mg/kg (p<0.005); format: functional
# Mustela putorius furo [31] = experiment: Inhibition of emesis induced by intravenous administration of cisplatin in 6 ferrets at 0.01 mg/kg (p<0.005); format: functional
# Mustela putorius furo [32] = experiment: Inhibition of emesis induced by intravenous administration of cisplatin in 6 ferrets at 0.1 mg/kg (p<0.005); format: functional
# Mustela putorius furo [33] = experiment: Inhibition of emesis induced by intravenous administration of cisplatin in 9 ferrets at 0.001 mg/kg; format: functional
# Mustela putorius furo [34] = experiment: Inhibition of emesis induced by peroral administration of cisplatin in 5 ferrets at 0.03 mg/kg (p<0.005); format: functional; settings: route oral
# Mustela putorius furo [35] = experiment: Inhibition of emesis induced by peroral administration of cisplatin in 5 ferrets at 0.1 mg/kg (p<0.005); format: functional; settings: route oral
smiles,measurement,setting,value
Cl.O=c1c2cccc3c2c(cn1[C@@H]1CN2CCC1CC2)CCCC3,Ki,[1],0.398 nM
same,ED50,Rattus norvegicus [2],0.09 µg/kg
Cc1cccc2c(=O)n(C3CN4CCC3CC4)ccc12.Cl (stereo not given),Ki,[1],0.631 nM
same,ED50,Rattus norvegicus [2],0.1 µg/kg
O=C1c2cccc3c2[C@@H](CCC3)CN1C1CN2CCC1CC2 (mixture of isomers),Ki,[1],0.316 nM
O=c1c2ccccc2ccn1[C@@H]1CN2CCC1CC2,Ki,[1],3.98 nM
Cn1c2ccccc2c2c(=O)n([C@@H]3CN4CCC3CC4)ccc21,ED50,Rattus norvegicus [2],0.13 µg/kg
O=C1c2cccc3c2[C@@H](CCC3)CN1[C@H]1CN2CCC1CC2,Ki,[1],3.98 nM
CCCc1cn([C@@H]2CN3CCC2CC3)c(=O)c2ccccc12,Ki,[1],5.01 nM
Cc1nccn1CC1CCc2c(c3ccccc3n2C)C1=O (stereo not given) [ONDANSETRON],No. of emetic episodes,Canis familiaris [3],10.5
same,No. of emetic episodes,Canis familiaris [4],3.17
same,No. of emetic episodes,Canis familiaris [5],2
same,No. of emetic episodes,Canis familiaris [6],13.33
same,No. of emetic episodes,Canis familiaris [7],8.33
same,No. of emetic episodes,Canis familiaris [8],4.83
same,No. of emetic episodes,Canis familiaris [9],1
same,No. of emetic episodes,Canis familiaris [10],1.17
same,No. of emetic episodes,Canis familiaris [11],12.67
same,No. of emetic episodes,Canis familiaris [12],18.33
same,No. of emetic episodes,Mustela putorius furo [13],4.2
same,No. of emetic episodes,Mustela putorius furo [14],11.2
same,No. of emetic episodes,Mustela putorius furo [15],2.2
same,ED50,Rattus norvegicus [16],2.6 µg/kg
O=C1c2ccccc2CCN1C1CN2CCC1CC2 (stereo not given),Ki,[1],10 nM
Cc1cccc2c1CCN([C@@H]1CN3CCC1CC3)C2=O.Cl,Ki,[1],0.316 nM
same,ED50,Rattus norvegicus [2],0.13 µg/kg
COc1ccc2c3c(cn(C4CN5CCC4CC5)c(=O)c13)CCC2 (stereo not given),Ki,[1],158 nM
Cn1cc(C(=O)N[C@@H]2CN3CCC2CC3)c2ccccc21,Ki,[1],0.398 nM
COc1cc(N)c(Cl)cc1C(=O)N[C@H]1CN2CCC1CC2 [(R)ZACOPRIDE],Ki,[1],3.16 nM
Cl.O=c1c2cccc3c2c(cn1C1CN2CCC1CC2)CC3 (stereo not given),Ki,[1],0.631 nM
same,ED50,Rattus norvegicus [16],0.18 µg/kg
CCc1cccc(C(=O)N[C@@H]2CN3CCC2CC3)c1C,Ki,[1],501 nM
COc1ccc2c(=O)n([C@@H]3CN4CCC3CC4)cc3c2c1CCC3,Ki,[1],12.6 nM
CN1[C@@H]2CC[C@H]1C[C@@H](OC(=O)c1c[nH]c3ccccc13)C2 [TROPISETRON],Ki,[1],2 nM
same,ED50,Rattus norvegicus [2],0.4 µg/kg
O=C(N[C@H]1CN2CCC1CC2)c1c2n(c3ccccc13)CCCC2,Ki,[1],12.6 nM
O=c1c2cccc(Cl)c2ccn1[C@@H]1CN2CCC1CC2,Ki,[1],2.51 nM
O=c1c2c3ccccc3n3c2c(cn1[C@H]1CN2CCC1CC2)CCC3,ED50,Rattus norvegicus [17],> 2.41 µg/kg
Cl.O=C1c2cccc3c2[C@H](CCC3)CN1[C@@H]1CN2CCC1CC2 [PALONOSETRON HYDROCHLORIDE],Ki,[1],0.0398 nM
same,No. of emetic episodes,Canis familiaris [18],2.67
same,No. of emetic episodes,Canis familiaris [19],0
same,No. of emetic episodes,Canis familiaris [20],7.17
same,No. of emetic episodes,Canis familiaris [21],4.33
same,No. of emetic episodes,Canis familiaris [22],1.33
same,No. of emetic episodes,Canis familiaris [23],12.83
same,No. of emetic episodes,Canis familiaris [24],16.17
same,No. of emetic episodes,Canis familiaris [25],4
same,No. of emetic episodes,Mustela putorius furo [26],15.17
same,No. of emetic episodes,Mustela putorius furo [27],7.17
same,No. of emetic episodes,Mustela putorius furo [28],2.17
same,No. of emetic episodes,Mustela putorius furo [29],0.6
same,No. of emetic episodes,Mustela putorius furo [30],0
same,No. of emetic episodes,Mustela putorius furo [31],0
same,No. of emetic episodes,Mustela putorius furo [32],0.17
same,No. of emetic episodes,Mustela putorius furo [33],9.67
same,No. of emetic episodes,Mustela putorius furo [34],1.8
same,No. of emetic episodes,Mustela putorius furo [35],0.8
same,ED50,Rattus norvegicus [2],0.02 µg/kg
O=c1c2cccc3c2c(cn1[C@H]1CN2CCC1CC2)CC3,Ki,[1],25.1 nM
O=c1c2ccccc2c(-c2ccccc2)cn1[C@@H]1CN2CCC1CC2,Ki,[1],2.51 nM
